Data reported in ChEMBL document CHEMBL4325909, “Synthesis and evaluation of chalcone analogues containing a 4-oxoquinazolin-2-yl group as potential anti-tumor agents” (Eur J Med Chem, 2019).
Calls of active or inactive are those of the source. The rule behind the calls is not given here.

Tests used:
MCF-10A [1] = assay: Cytotoxicity against human MCF10A cells assessed as reduction in cell viability after 72 hrs by MTS assay; assay type: cell-based
In short: (§1)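 MTS (CellTiter 96 AQueous One) proliferation read after 72 h of exposure across a concentration range. IC50 is the concentration giving 50% proliferation inhibition. Triplicate determinations in three independent experiments, mean ± SD.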

HT-29 = assay: Cytotoxicity against human HT-29 cells assessed as reduction in cell viability after 72 hrs by MTS assay; assay type: functional, cell-based; settings: HT-29, 72 h; in short: as §1
HCT-116 [2] = assay: Cytotoxicity against human HCT116 cells assessed as reduction in cell viability at 20 uM after 72 hrs by MTS assay relative to control; assay type: functional
In short: (§2)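 Cells grown in DMEM with 10% FBS at 37 °C, 5% CO2, exposed to 20 μM for 72 h. Proliferation read by MTS and inhibition expressed relative to vehicle. ≥50% inhibition counted as active. Triplicate wells, three independent experiments.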

MCF-10A [3] = assay: Induction of apoptosis in human MCF10A cells after 24 hrs by annexin V-FITC/propidium iodide staining-based flow cytometry method; assay type: cell-based
HCT-116 [4] = assay: Induction of apoptosis in human HCT116 cells assessed as early apoptotic cells at 1 times IC50 after 24 hrs by annexin V-FITC/propidium iodide staining-based flow cytometry method (reference value: 3.8%); assay type: functional
HCT-116 [5] = assay: Induction of apoptosis in human HCT116 cells assessed as early apoptotic cells at 2 times IC50 after 24 hrs by annexin V-FITC/propidium iodide staining-based flow cytometry method (reference value: 3.8%); assay type: functional
MCF7 [6] = assay: Cytotoxicity against human MCF7 cells assessed as reduction in cell viability at 20 uM after 72 hrs by MTS assay relative to control; assay type: functional; in short: as §2
HCT-116 [7] = assay: Induction of apoptosis in human HCT116 cells accumulation of cleaved caspase-9 level at 2 times IC50 after 12 hrs by Western blot analysis; assay type: functional, cell-based
In short: (§3)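 Whole lysates in SDS/β-mercaptoethanol sample buffer run on 4–18% gradient SDS-PAGE and transferred to PVDF. Blocked in 5% milk/PBST, primary antibodies overnight at 4 °C, HRP secondaries 1 h. β-actin served as loading reference.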

MCF-10A [8] = assay: Induction of apoptosis in human MCF10A cells assessed as necrotic cells at 1 times IC50 after 24 hrs by annexin V-FITC/propidium iodide staining-based flow cytometry method (reference value: 0.57%); assay type: cell-based
HCT-116 [9] = assay: Induction of apoptosis in human HCT116 cells after 24 hrs by acridine orange/ethidium bromide staining-based fluorescence microscopic analysis; assay type: functional, cell-based
HCT-116 [10] = assay: Induction of apoptosis in human HCT116 cells after 24 hrs by annexin V-FITC/propidium iodide staining-based flow cytometry method; assay type: functional, cell-based
HCT-116 [11] = assay: Induction of apoptosis in human HCT116 cells accumulation of cleaved caspase-7 level at 2 times IC50 after 12 hrs by Western blot analysis; assay type: functional, cell-based; in short: as §3
MDA-MB-231 = assay: Cytotoxicity against human MDA-MB-231 cells assessed as reduction in cell viability after 72 hrs by MTS assay; assay type: functional, cell-based; settings: MDA-MB-231, 72 h; in short: as §1
HCT-116 [12] = assay: Induction of apoptosis in human HCT116 cells accumulation of cleaved PARP1 level at 2 times IC50 after 12 hrs by Western blot analysis; assay type: functional, cell-based; in short: as §3
MCF-10A [13] = assay: Induction of apoptosis in human MCF10A cells assessed as early apoptotic cells at 1 times IC50 after 24 hrs by annexin V-FITC/propidium iodide staining-based flow cytometry method (reference value: 0.20%); assay type: cell-based
HCT-116 [14] = assay: Induction of apoptosis in human HCT116 cells assessed as viable cells at 2 times IC50 after 24 hrs by annexin V-FITC/propidium iodide staining-based flow cytometry method (reference value: 86.0%); assay type: functional
HCT-116 [15] = assay: Induction of apoptosis in human HCT116 cells assessed as late apoptotic cells at 1 times IC50 after 24 hrs by annexin V-FITC/propidium iodide staining-based flow cytometry method (reference value: 5.4%); assay type: functional
MCF-10A [16] = assay: Induction of apoptosis in human MCF10A cells assessed as late apoptotic cells at 2 times IC50 after 24 hrs by annexin V-FITC/propidium iodide staining-based flow cytometry method (reference value: 3.81%); assay type: cell-based
HCT-116 [17] = assay: Induction of apoptosis in human HCT116 cells assessed as necrotic cells at 2 times IC50 after 24 hrs by annexin V-FITC/propidium iodide staining-based flow cytometry method (reference value: 4.8%); assay type: functional
MCF-10A [18] = assay: Induction of apoptosis in human MCF10A cells assessed as late apoptotic cells at 1 times IC50 after 24 hrs by annexin V-FITC/propidium iodide staining-based flow cytometry method (reference value: 3.81%); assay type: cell-based
HCT-116 [19] = assay: Cytotoxicity against human HCT116 cells assessed as reduction in cell viability after 72 hrs by MTS assay; assay type: functional, cell-based; settings: HCT-116, 72 h
In short: (§4)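 Cells kept in DMEM with 10% FBS at 37 °C, 5% CO2. Proliferation read by MTS (CellTiter 96 AQueous One) 72 h after exposure across a concentration range. IC50 is the concentration giving 50% proliferation inhibition. Triplicate wells, three independent experiments, mean ± SD.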

[20] = Selectivity index, ratio of IC50 for human MCF10A cells to IC50 for human MCF7 cells; assay type: toxicity; settings: MCF10A cells versus MCF7 cells, read-out: Ratio IC50
HCT-116 [21] = assay: Induction of apoptosis in human HCT116 cells accumulation of cleaved caspase-9 level at 2 times IC50 after 8 hrs by Western blot analysis; assay type: functional, cell-based; in short: as §3
HCT-116 [22] = assay: Induction of apoptosis in human HCT116 cells assessed as necrotic cells at 1 times IC50 after 24 hrs by annexin V-FITC/propidium iodide staining-based flow cytometry method (reference value: 4.8%); assay type: functional
HCT-116 [23] = assay: Induction of apoptosis in human HCT116 cells assessed as viable cells at 1 times IC50 after 24 hrs by annexin V-FITC/propidium iodide staining-based flow cytometry method (reference value: 86.0%); assay type: functional
A549 = assay: Cytotoxicity against human A549 cells assessed as reduction in cell viability after 72 hrs by MTS assay; assay type: functional, cell-based; settings: A549, 72 h; in short: as §1
HCT-116 [24] = assay: Induction of reactive oxygen species generation in human HCT116 cells assessed as increase in mitochondrial superoxide generation at 1 to 2 times IC50 after 24 hrs by MitoSOX red dye-based fluorescence microscopic analysis; assay type: functional, cell-based
HCT-116 [25] = assay: Induction of apoptosis in human HCT116 cells assessed as late apoptotic cells at 2 times IC50 after 24 hrs by annexin V-FITC/propidium iodide staining-based flow cytometry method (reference value: 5.4%); assay type: functional
MCF7 [26] = assay: Cytotoxicity against human MCF7 cells assessed as reduction in cell viability after 72 hrs by MTS assay; assay type: functional, cell-based; settings: MCF7, 72 h; in short: as §4
[27] = Induction of apoptosis in human MCF10A cells assessed as viable cells at 1 times IC50 after 24 hrs by annexin V-FITC/propidium iodide staining-based flow cytometry method (reference value: 95.4%); assay type: cell-based, MCF-10A; settings: read-out: Activity
[28] = Induction of apoptosis in human MCF10A cells assessed as viable cells at 2 times IC50 after 24 hrs by annexin V-FITC/propidium iodide staining-based flow cytometry method (reference value: 95.4%); assay type: cell-based, MCF-10A; settings: read-out: Activity
MCF-10A [29] = assay: Induction of apoptosis in human MCF10A cells assessed as early apoptotic cells at 2 times IC50 after 24 hrs by annexin V-FITC/propidium iodide staining-based flow cytometry method (reference value: 0.20%); assay type: cell-based
HCT-116 [30] = assay: Induction of apoptosis in human HCT116 cells accumulation of cleaved caspase-3 level at 2 times IC50 after 12 hrs by Western blot analysis; assay type: functional, cell-based; in short: as §3
HeLa = assay: Cytotoxicity against human HeLa cells assessed as reduction in cell viability after 72 hrs by MTS assay; assay type: functional, cell-based; in short: as §1
HCT-116 [31] = assay: Induction of mitochondrial membrane depolarization in human HCT116 cells at 2 times IC50 after 24 hrs by JC-1 staining based fluorescence microscopic analysis; assay type: functional, cell-based
In short: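 HCT-116 cells exposed at 2× IC50 for 24 h, washed, then stained with JC-1 in fresh medium for 20 min at 37 °C and rinsed. Red aggregates and green monomers imaged by fluorescence microscopy at 40×.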

MCF-10A [32] = assay: Induction of apoptosis in human MCF10A cells assessed as necrotic cells at 2 times IC50 after 24 hrs by annexin V-FITC/propidium iodide staining-based flow cytometry method (reference value: 0.57%); assay type: cell-based
HCT-116 [33] = assay: Cell cycle arrest in human HCT116 cells assessed as increase in accumulation of cells at sub-G1 phase after 24 hrs by propidium iodide staining-based flow cytometry method; assay type: functional

COc1ccc(OC)c(C(=O)/C=C/c2nc3ccccc3c(=O)[nH]2)c1
IC50 (MCF-10A [1]): 9.81 µM | IC50 (HT-29): 6.18 µM | Activity (HCT-116 [2]): >=50% | Activity (MCF-10A [3]): Dose-dependent effect | Activity (HCT-116 [4]): 2.1% | Activity (HCT-116 [5]): 6.9% | Activity (MCF7 [6]): >=50% | Activity (HCT-116 [7]): Active | Activity (MCF-10A [8]): 0.62% | Activity (HCT-116 [9]): Dose-dependent effect | Activity (HCT-116 [10]): Dose-dependent effect | Activity (HCT-116 [11]): Active | IC50 (MDA-MB-231): 10.6 µM | Activity (HCT-116 [12]): Active | Activity (MCF-10A [13]): 0.3% | Activity (HCT-116 [14]): 54.3% | Activity (HCT-116 [15]): 10.8% | Activity (MCF-10A [16]): 5.38% | Activity (HCT-116 [17]): 9.7% | Activity (MCF-10A [18]): 4.67% | IC50 (HCT-116 [19]): 3.56 µM | selectivity ratio [20]: > 2 | Activity (HCT-116 [21]): Active | Activity (HCT-116 [22]): 8.9% | Activity (HCT-116 [23]): 78.2% | IC50 (A549): 12.7 µM | Activity (HCT-116 [24]): Active | Activity (HCT-116 [25]): 29.1% | IC50 (MCF7 [26]): 4.08 µM | viability at 24 h, 1 times IC50 [27]: 94.4% | viability at 24 h, 2 times IC50 [28]: 92.6% | Activity (MCF-10A [29]): 1.19% | Activity (HCT-116 [30]): Active | IC50 (HeLa): 8.37 µM | Activity (HCT-116 [31]): Active | Activity (MCF-10A [32]): 0.87% | Activity (HCT-116 [33]): Dose-dependent effect
